Laboratory results published in ChEMBL document CHEMBL1157328, “Linear sesquiterpene lactones from Anthemis auriculata and their antibacterial activity” (2006).
≈ marks a conversion by molar mass, not a printed value.

Key:
[1] = system: Agrobacterium tumefaciens; test: Antibacterial activity against Agrobacterium tumefaciens A281 after 48 hrs by serial dilution technique; type: functional; details: A281, 48 h
Method in brief: (§1)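 Broth microdilution MIC in 96-well plates. Compounds dissolved at 10 mg/mL in DMSO, diluted in nutrient medium to 1000 μg/mL, tested at final […] in serial dilution. Bacteria grown overnight at 37 °C in TSB (~10^9 cells/mL), adjusted with sterile saline to ~1.0×10^5 per well. Plates incubated 48 h at 37 °C.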

Pseudomonas aeruginosa = test: Antibacterial activity against Pseudomonas aeruginosa isolate after 48 hrs by serial dilution technique; type: functional; method in brief: as §1
Proteus mirabilis = test: Antibacterial activity against Proteus mirabilis isolate after 48 hrs by serial dilution technique; type: functional; method in brief: as §1
Micrococcus luteus [2] = test: Antibacterial activity against Micrococcus luteus isolate after 48 hrs by serial dilution technique; type: functional; method in brief: as §1
Staphylococcus aureus = test: Antibacterial activity against Staphylococcus aureus ATCC 6538 after 48 hrs by serial dilution technique; type: functional; details: ATCC 6538, 48 h; method in brief: as §1
Pseudomonas tolaasii = test: Antibacterial activity against Pseudomonas tolaasii after 48 hrs by serial dilution technique; type: functional; method in brief: as §1
Escherichia coli = test: Antibacterial activity against Escherichia coli ATCC 35218 after 48 hrs by serial dilution technique; type: functional; details: ATCC 35218, 48 h; method in brief: as §1
Micrococcus luteus [3] = test: Antibacterial activity against Sarcina lutea ATCC 9341 after 48 hrs by serial dilution technique; type: functional; details: ATCC 9341, 48 h; method in brief: as §1
Bacillus cereus = test: Antibacterial activity against Bacillus cereus isolate after 48 hrs by serial dilution technique; type: functional; method in brief: as §1
Salmonella enteritidis = test: Antibacterial activity against Salmonella enteritidis ATCC 13076 after 48 hrs by serial dilution technique; type: functional, Salmonella enterica subsp. enterica serovar Enteritidis; details: Salmonella enterica, ATCC 13076, 48 h; method in brief: as §1
Candida albicans = test: Antifungal activity against Candida albicans isolate after 72 hrs by serial dilution technique; type: functional
Method in brief: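 Candida albicans clinical isolate kept on Sabouraud agar at +4 °C, subcultured monthly. Compounds dissolved at 10 mg/mL in DMSO, diluted in medium to 1000 μg/mL, tested at final […] by serial microdilution in 96-well plates. Inoculum adjusted with saline to ~1.0×10^5 per well. Incubated 72 h at 28 °C. MIC recorded.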

Row | MIC [1] | MIC (Pseudomonas aeruginosa) | MIC (Proteus mirabilis) | MIC (Micrococcus luteus [2]) | MIC (Staphylococcus aureus) | MIC (Pseudomonas tolaasii) | MIC (Escherichia coli) | MIC (Micrococcus luteus [3]) | MIC (Bacillus cereus) | MIC (Salmonella enteritidis) | MIC (Candida albicans) | Structure (SMILES)
1 | 94.7 µM (≈ 25 µg/mL) | 189 µM (≈ 50 µg/mL) | 189 µM (≈ 50 µg/mL) | 94.7 µM (≈ 25 µg/mL) | 47 µM (≈ 12.4 µg/mL) | 189 µM (≈ 50 µg/mL) | 189 µM (≈ 50 µg/mL) | 47 µM (≈ 12.4 µg/mL) | 94.7 µM (≈ 25 µg/mL) | 189 µM (≈ 50 µg/mL) | 189 µM (≈ 50 µg/mL) | C=C1C(=O)OC[C@H]1[C@@H](O)/C=C(\C)CC(=O)C=C(C)C
2 | 81.7 µM (≈ 25 µg/mL) | 163 µM (≈ 50.1 µg/mL) | 163 µM (≈ 50.1 µg/mL) | 81.7 µM (≈ 25 µg/mL) | 81.7 µM (≈ 25 µg/mL) | 163 µM (≈ 50.1 µg/mL) | 81.7 µM (≈ 25 µg/mL) | 40.8 µM (≈ 12.5 µg/mL) | 81.7 µM (≈ 25 µg/mL) | 163 µM (≈ 50.1 µg/mL) | 81.7 µM (≈ 25 µg/mL) | C=C1C(=O)OC[C@H]1[C@H](/C=C(\C)CC(=O)C=C(C)C)OC(C)=O
3 | 68.6 µM (≈ 39.9 µg/mL) | – | 137 µM (≈ 79.8 µg/mL) | 34.3 µM (≈ 19.9 µg/mL) | 34.3 µM (≈ 19.9 µg/mL) | 137 µM (≈ 79.8 µg/mL) | 68.6 µM (≈ 39.9 µg/mL) | 34.3 µM (≈ 19.9 µg/mL) | 34.3 µM (≈ 19.9 µg/mL) | 137 µM (≈ 79.8 µg/mL) | – | CN[C@@H]1[C@H](O[C@H]2[C@H](O[C@H]3[C@H](O)[C@@H](O)[C@H](N=C(N)N)[C@@H](O)[C@@H]3N=C(N)N)O[C@@H](C)[C@]2(O)C=O)O[C@@H](CO)[C@H](O)[C@H]1O [STREPTOMYCIN]

The next lines start with the compound.

Row | Structure (SMILES) | MIC [1] | MIC (Pseudomonas aeruginosa) | MIC (Proteus mirabilis) | MIC (Micrococcus luteus [2]) | MIC (Staphylococcus aureus) | MIC (Pseudomonas tolaasii) | MIC (Escherichia coli) | MIC (Micrococcus luteus [3]) | MIC (Bacillus cereus) | MIC (Salmonella enteritidis) | MIC (Candida albicans)
4 | C=C1CC[C@]2(C)CC[C@]3(C)[C@H](CC[C@@H]4[C@@]5(C)CC[C@H](O)C(C)(C)[C@@H]5CC[C@]43C)[C@@H]2[C@@H]1C | 29.3 µM (≈ 12.5 µg/mL) | 117 µM (≈ 50.1 µg/mL) | 117 µM (≈ 50.1 µg/mL) | 58.7 µM (≈ 25 µg/mL) | 29.3 µM (≈ 12.5 µg/mL) | 117 µM (≈ 50.1 µg/mL) | 117 µM (≈ 50.1 µg/mL) | 14.7 µM (≈ 6.27 µg/mL) | 58.7 µM (≈ 25 µg/mL) | 117 µM (≈ 50.1 µg/mL) | 117 µM (≈ 50.1 µg/mL)
5 | C=C1C(=O)OCC1C/C=C(\C)CC(=O)C=C(C)C (stereo not drawn) [ANTHECOTULIDE] | 101 µM (≈ 25.1 µg/mL) | 202 µM (≈ 50.2 µg/mL) | 202 µM (≈ 50.2 µg/mL) | 101 µM (≈ 25.1 µg/mL) | 101 µM (≈ 25.1 µg/mL) | 202 µM (≈ 50.2 µg/mL) | 101 µM (≈ 25.1 µg/mL) | 51 µM (≈ 12.7 µg/mL) | 51 µM (≈ 12.7 µg/mL) | 202 µM (≈ 50.2 µg/mL) | 101 µM (≈ 25.1 µg/mL)
6 | c1ccc(-c2ccc(C(c3ccccc3)n3ccnc3)cc2)cc1 (stereo not drawn) [BIFONAZOLE] | – | – | – | – | – | – | – | – | – | – | 644 µM (≈ 200 µg/mL)
7 | COC(=O)c1ccc(O)c(OC)c1 [METHYL VANILLATE] | 275 µM (≈ 50 µg/mL) | – | – | 137 µM (≈ 25 µg/mL) | 137 µM (≈ 25 µg/mL) | 275 µM (≈ 50 µg/mL) | 275 µM (≈ 50 µg/mL) | 137 µM (≈ 25 µg/mL) | 137 µM (≈ 25 µg/mL) | 275 µM (≈ 50 µg/mL) | 275 µM (≈ 50 µg/mL)
